Shown are actives, neighbours in structure and some others; about 3% of the full set was active somewhere.
KLK7 zymogen act – activators of human kallikrein-7 zymogen; actives 0.9% (n = 370,000); purified proKLK7, EDANS-DABCYL substrate fluorescence; 100% is mature enzyme control, 0% vehicle; P49862; activation, % at 7 µM;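 active = activation above the mean of all tested compounds plus 3 SD, computed per campaign excluding outliers beyond control limits, cut at about 13% in these data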
Tn7 DDE FP – inhibitors of Tn7 peptide binding to human fibrin DD(E); inhibition, % at 8.3 µM; FP displacement of FITC-Tn7 peptide from fibrin DD(E); 0% = median of compound wells per plate; P02675; AID 720508; actives 0.13% (n = 370,000);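 active = inhibition above the mean of compounds falling within the control limits plus 3 SD of them, cut at about 14% in these data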;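 also: 0% = plate median of compound wells and 100% = 10 µM Aha-Tn7 peptide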
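system = human fibrin DD(E) protein | quantity = DD(E) 2 µM final | medium = Tris/NaCl/CaCl2 buffer, pH 7.8 | also added = labelled Tn7 tracer, 0.1 µM | compound dosing = single point at 8.3 µM | timing = compound with protein 10 min, then 3 h after probe, room temperature | signal = FP measurement | benchmarks = Aha-Tn7 high control | repeats = one replicate per compound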
PLC-gamma1 inh – blocks human PLC-gamma1 enzyme activity; P19174; purified PLC-gamma1, fluorogenic substrate, fluorescence; inhibition, % at 12.2 µM; actives 0.84% (n = 370,000); AID 720700; in the data active = inhibition above about 9.5%
PLCb3 inh – PLC-beta3 (human) inhibition, primary screen; Q01970; Purified PLC-beta3, fluorogenic substrate, fluorescence; actives 0.18% (n = 370,000); inhibition, % at 12.2 µM; in the data active = inhibition above about 11%;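 also: 0% = median of compound wells on plate and 100% = full blocker control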
DDE Tn6 FP inh – inhibitors of Tn6 peptide binding to human fibrin DD(E) | Fibrin DD(E) TRITC-Tn6 fluorescence polarization displacement | P02675 | actives 0.21% (n = 370,000) | inhibition, % at 8.3 µM;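 active = inhibition above a per-campaign cutoff: mean of compounds within control limits plus 3 SD, cut at about 15% in these data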;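 also: 0% = median of all compound wells on the plate and 100% = blocking peptide control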
CendR NRP1 mod – modulators of CendR peptide binding to human neuropilin-1. O14786. FAM-RPARPAR peptide binding to NRP-1, fluorescence polarization. inhibition, % at 25 µM. actives 0.85% (n = 360,000). AID 602438;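 active = inhibition or corrected inhibition above about 18%, plus a signal ratio from 0.5 to 1.5, limit read from the data, passing the limit was not always enough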
Target sequence (O14786 whole entry, looked up): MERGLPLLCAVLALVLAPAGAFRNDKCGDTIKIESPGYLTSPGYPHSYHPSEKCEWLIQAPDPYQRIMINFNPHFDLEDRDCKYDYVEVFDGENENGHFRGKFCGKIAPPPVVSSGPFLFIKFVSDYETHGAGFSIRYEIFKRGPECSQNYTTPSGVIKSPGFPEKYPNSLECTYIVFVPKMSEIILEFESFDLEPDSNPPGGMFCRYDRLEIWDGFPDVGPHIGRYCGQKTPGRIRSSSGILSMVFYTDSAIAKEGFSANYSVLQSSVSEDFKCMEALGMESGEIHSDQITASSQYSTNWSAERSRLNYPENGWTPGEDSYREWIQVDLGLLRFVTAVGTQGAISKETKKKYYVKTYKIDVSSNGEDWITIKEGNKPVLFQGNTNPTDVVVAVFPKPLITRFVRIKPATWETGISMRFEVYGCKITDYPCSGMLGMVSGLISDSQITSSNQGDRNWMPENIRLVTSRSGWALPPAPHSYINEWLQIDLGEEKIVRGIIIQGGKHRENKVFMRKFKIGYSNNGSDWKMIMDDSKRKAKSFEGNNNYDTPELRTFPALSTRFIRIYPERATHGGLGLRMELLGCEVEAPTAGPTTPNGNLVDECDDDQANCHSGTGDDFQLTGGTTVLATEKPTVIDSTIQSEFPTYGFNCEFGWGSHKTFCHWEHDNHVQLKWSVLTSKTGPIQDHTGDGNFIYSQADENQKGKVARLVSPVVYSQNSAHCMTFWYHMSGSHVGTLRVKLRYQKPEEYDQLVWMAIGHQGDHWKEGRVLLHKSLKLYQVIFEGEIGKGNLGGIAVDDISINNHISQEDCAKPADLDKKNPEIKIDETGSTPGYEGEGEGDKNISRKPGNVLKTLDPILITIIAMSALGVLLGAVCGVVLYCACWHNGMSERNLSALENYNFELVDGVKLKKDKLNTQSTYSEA
KLK7 act conf – proKLK7 activation, confirmation. shares compounds with KLK7 zymogen act. activation, % at 7 µM. purified proKLK7, EDANS-DABCYL substrate fluorescence; scaled: vehicle 0, mature enzyme 100. actives 68% (n = 3,200). AID 686949;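 active = activation, as change over the incubation, above the mean of all tested compounds plus 3 SD, cut at about 13% in these data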
EDANS interfere – optically interferes with EDANS-DABCYL signal, flagging KLK7 hits | AID 686952 | shares compounds with KLK7 zymogen act | EDANS-DABCYL substrate fluorescence interference, no enzyme, 4 h; solvent 0%, active enzyme control 100% | activation, % at 7 µM | actives 80% (n = 3,200);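 active = activation above the all-compound mean plus 3 SD, ignoring values outside control-based bounds, cut at about 4.8% in these data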;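 also: value is the 4 h activation minus the activation read at time zero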
K7 EDANS ctr – counter-screen for kallikrein-7 activators: EDANS-DABCYL interference, dose response | actives 20% (n = 250) | shares compounds with KLK7 zymogen act | EDANS-DABCYL peptide fluorescence interference, no enzyme | AID 720493 | EC50, µM;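 active = compounds that raise the fluorescence signal in this interference counterscreen, with EC50 at or below 10 µM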;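 also: intact quenched peptide substrate alone read at 355 nm excitation and 520 nm emission; signal is fluorescence gain from T0 to T4 after four hours at room temperature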
The depositor's hits bear a star; i = inactive; / = no result given.

SMILES	KLK7 zymogen act	Tn7 DDE FP	PLC-gamma1 inh	PLCb3 inh	DDE Tn6 FP inh	CendR NRP1 mod	KLK7 act conf	EDANS interfere	others
C=CCn1c(-c2cccs2)nc2nc3ccccc3nc21	21.6*	-2.7	i	i	-0.2	-13.9	70.2*	82.5*
CCCCCCCCN1C(=O)N2Cc3cc(F)ccc3C2CS1(=O)=O (configuration not stated)	0.4	-9.1	2.6	1.1	-7.5	/	/	/
CN(C)CCCNc1oc(-c2ccc(Cl)cc2)nc1C#N	34.3*	-5.6	i	i	1.6	2.8	23.6*	21.1*
Cc1cc(C)c(C#N)c(SCC(=O)Nc2cc(C)on2)n1	15.7*	2.4	-207.5	-215.3	3.8	-7.1	102.5*	109.0*
COc1cccc2[nH]c3c(=O)n(CCN(C)C)cnc3c12	49.2*	0.4	-240.5	-298.6	-5.0	-4.0	14.6*	13.8*
COc1ccc(COc2cc(-c3cccc(OC)c3)nc3ccc(N)cc23)cc1	58.8*	-5.3	i	i	-2.1	-7.6	-39.4	-47.0
Cc1ccc2cc3cc(C(=O)NCCCN4CC(C)CC(C)C4)oc3nc2c1 (configuration not stated)	30.2*	-2.5	-224.7	-299.5	-4.4	0.7	4.3	-1.2
Cc1ccc(S(=O)(=O)c2cc3ccccc3oc2=O)cc1	-0.9	-4.9	-4.4	-3.7	-2.8	2.3	/	/
O=C(c1cncnc1)N1CCC(n2nnc3ncccc32)CC1	-0.2	1.3	-1.4	0.8	0.1	/	/	/
Cc1ccc(NC(=O)Cn2nnc(-c3ccncc3)n2)cc1C	0.2	-8.5	3.3	-1.5	-0.8	/	/	/
Cc1ccc(S(=O)(=O)N(CC(=O)N2CCOCC2)c2ccccc2F)cc1	0.2	5.5	-1.4	-4.3	-0.9	10.2	/	/
CCCc1cc(=O)oc2cc(C)cc(OCC(=O)O)c12	18.8*	-2.0	-412.2	-481.0	1.0	3.7	35.6*	34.2*
CC1Nc2ccccc2C(=O)N1NS(C)(=O)=O (configuration not stated)	61.1*	5.7	-464.9	-497.9	-8.6	4.8	26.0*	21.8*
O=C1NC(c2ccc(Br)cc2)Nc2ccccc21 (configuration not stated)	13.6*	1.0	-258.9	-307.8	-12.8	16.0	20.6*	15.1*	K7 EDANS ctr=>69.5
N#Cc1c(NC(=O)COC(=O)c2nccnc2N)sc2c1CCCC2	16.8*	-1.8	-57.0	-56.9	4.5	3.1	16.0*	13.5*	K7 EDANS ctr=>69.5
Cc1ccc(C#N)c(SCC(=O)Nc2nccs2)n1	130.4*	0.2	i	i	-3.3	5.4	209.0*	182.4*
COc1ccc([C@H]2OC(=O)C[C@@H]2C(=O)N2CCN(c3ccccc3F)CC2)cc1OC	0.3	0.8	-2.3	1.6	-1.3	/	/	/
COc1ccc(-c2c(-c3ccsc3)oc3ccc(N4CCOCC4)cc23)cn1	-19.1	-6.3	-340.7	-482.4	4.4	6.3	/	/
FC(F)(F)c1ccccc1NC(=S)OCCN1CCCC12CCC(c1ccccc1)CC2 (configuration not stated)	/	-1.5	-0.7	-2.3	3.1	/	/	/
COc1ccc(-c2cn3cccnc3n2)cc1NS(=O)(=O)c1ccccc1	16.3*	-3.8	-213.9	-221.3	-3.1	-8.4	4.3	5.2*
COc1ccc(-c2cc(C(=O)N3CCOCC3)c3cc(C)ccc3n2)cc1	64.5*	5.1	i	i	-1.5	-3.7	15.1*	21.4*
CCCCOCCCNC(=O)C[C@@H]1C(=O)N(CCc2ccc(Cl)cc2)C2=CCCCC[C@]21C(=O)OC	0.5	-2.0	-0.5	0.8	7.5	/	/	/
CCCCN(C)CCNC(=O)c1cc2cc3ccc(OC)cc3nc2o1	100.3*	-1.6	i	i	4.8	21.1*	53.6*	76.7*
CC1(c2ccccn2)Nc2ccccc2-c2nc3ccccc3n21 (configuration not stated)	56.4*	4.0	i	i	10.1	-16.3	9.9	3.0
c1ccc(Cn2c(SCC3CCC3)nnc2-c2cccnc2)cc1	0.1	-1.9	2.4	2.7	5.0	/	/	/
SMILES	KLK7 zymogen act	Tn7 DDE FP	PLC-gamma1 inh	PLCb3 inh	DDE Tn6 FP inh	CendR NRP1 mod	KLK7 act conf	EDANS interfere	others
CC(C)C(=O)Nc1cccc(C(=O)NCc2ccc3c(c2)OCO3)c1	/	/	/	/	/	-3.3	/	/
O=C(Nc1cccc2c1[nH]c1ccccc12)C(F)(F)F	21.1*	-3.3	-2.5	-4.2	5.3	-1.4	16.4*	12.3*	K7 EDANS ctr=i
O=C(NCC1CCCO1)c1coc2nc3ccccc3nc12 (configuration not stated)	79.8*	11.7	-333.8	-399.3	5.3	-17.5	308.2*	292.6*
CC(=O)N1CCC2(CC1)CC(=O)c1cc(OCC(=O)N3CCOCC3)ccc1O2	61.6*	-3.7	i	i	5.2	-2.5	68.7*	65.0*
COc1ccc(N=Cc2cc(Cl)ccc2O)cc1Cl	-1.2	-6.9	-0.6	3.5	-2.2	-8.1	/	/
CCc1cc(C(=O)NNC(=O)CCN2CCN(c3ccccc3)CC2)sc1C	0.4	3.3	0.8	-7.4	2.3	15.9	/	/
COc1cccc(-c2cc(C(F)(F)F)c(C#N)c(=O)[nH]2)c1	16.7*	6.9	-421.5	i	1.9	11.8	39.6*	51.4*
COC(=O)c1ccc(Cn2c(C)c(C(=O)NCc3cccc([N+](=O)[O-])c3)sc2=O)o1	-0.1	2.1	0.3	-1.4	-5.0	2.6	/	/
COc1ccc2nc(-c3ccc(Cl)cc3)cc(C(=O)O)c2c1	25.3*	3.2	-288.8	-434.4	2.5	-4.9	27.1*	43.7*
Cc1cccc(C)c1N1C(=O)CC(N(O)c2ccccc2)C1=O (configuration not stated)	276.9*	4.3	-0.4	1.1	0.3	2.2	224.3*	254.3*
COC(=O)c1cc(-c2cc(F)cc(OC)c2)c(=O)n2c1CCC2	-0.3	-0.7	6.9	-0.9	6.9	/	/	/
Cc1cc(=O)n2c3c(c4c(cc13)c(CN(C)C)cc(=O)n4C)OC2	29.9*	-3.4	-259.3	-364.7	-7.4	9.5	14.9*	17.1*
CCOC(=O)CCCNC(=O)COC(=O)c1cc2ccccc2cc1O	25.0*	1.4	-73.1	-91.6	1.8	-6.9	18.8*	19.2*
COc1ccc(S[C@]2(C(=O)NCCc3ccccc3)CC(=O)N[C@@H]2c2ccc(OC)cc2)cc1	1.0	4.5	5.1	7.5	0.3	/	/	/
CCNC(=O)CSc1nc2ccccc2c(=O)n1-c1cccc(OC)c1	0.1	-3.5	-0.7	5.0	0.2	6.9	/	/

From PubChem BioAssay
